Laboratory results as given in ChEMBL document CHEMBL3600321, “Synthesis and antifungal evaluation of head-to-head and head-to-tail bisamidine compounds” (Bioorg Med Chem, 2015).
Converted amounts (≈) assume the structure as drawn.

Assays:
Candida albicans = experiment: Antifungal activity against Candida albicans WTBF-50 by microbroth dilution method; format: functional
How it was run: (§1)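 CLSI microbroth dilution in RPMI 1640 with L-glutamine. MIC values are geometric means of three independent assays.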

Pichia kudriavzevii = experiment: Antifungal activity against Candida krusei WTBF-51 by microbroth dilution method; format: functional
Cryptococcus neoformans = experiment: Antifungal activity against Cryptococcus neoformans Cn18 (Serotype C) WTBF-106 by microbroth dilution method; format: functional
How it was run: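 Microbroth dilution per the CLSI protocol, run in Sabouraud Dextrose Broth in place of RPMI. MIC values are geometric means of three independent assays.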

HeLa = experiment: Cytotoxicity against human HeLa cells assessed as cell viability after 72 hrs by MTS assay; format: cell-based
[1] = Metabolic stability in liver microsomes (unknown origin); format: ADME
Nakaseomyces glabratus = experiment: Antifungal activity against Candida glabrata ATCC 90030 WTBF-86 by microbroth dilution method; format: functional; how it was run: as §1
Candida parapsilosis = experiment: Antifungal activity against Candida parapsilosis ATCC 90018 WTBF-88 by microbroth dilution method; format: functional; details: Lodderomyces parapsilosis; how it was run: as §1

`c1cc2[nH]c(-c3ccc(-c4cc5ccc(C6=NCCCN6)cc5[nH]4)cc3)cc2cc1C1=NCCCN1` gave an MIC (Candida albicans) of 7.87 µg/mL (≈ 16.7 µM), an MIC (Pichia kudriavzevii) of 19.8 µg/mL (≈ 41.9 µM) and an MIC (Cryptococcus neoformans) of 3.12 µg/mL (≈ 6.6 µM). The CC50 (HeLa) was 13.6 µg/mL (≈ 28.8 µM) and the Stability [1] was “Stable”.
`c1cc2cc(CCCc3cc4ccc(C5=NCCCN5)cc4[nH]3)[nH]c2cc1C1=NCCCN1` showed an MIC (Candida albicans) of 22.6 µg/mL (≈ 51.6 µM), an MIC (Pichia kudriavzevii) of 32 µg/mL (≈ 73 µM) and an MIC (Nakaseomyces glabratus) of 12.7 µg/mL (≈ 29 µM). It also gave an MIC (Candida parapsilosis) of 32 µg/mL (≈ 73 µM), an MIC (Cryptococcus neoformans) of 16 µg/mL (≈ 36.5 µM) and a CC50 (HeLa) of 80.3 µg/mL (≈ 183 µM). The Stability [1] was “Stable”.
Molecule `CC(=O)O.c1cc2cc(-c3cnc(-c4cc5ccc(C6=NCCCN6)cc5[nH]4)nc3)[nH]c2cc1C1=NCCCN1` has an MIC (Candida albicans) of 0.31 µg/mL, an MIC (Pichia kudriavzevii) of 0.25 µg/mL and an MIC (Nakaseomyces glabratus) of at most 0.03 µg/mL. It also gave an MIC (Candida parapsilosis) of 0.13 µg/mL, an MIC (Cryptococcus neoformans) of 1.24 µg/mL and a CC50 (HeLa) of 25.5 µg/mL. The Stability [1] was “Stable”.
For `CC(=O)O.c1cc2cc(-c3ccc(-c4cc5ccc(C6=NCCCN6)cc5o4)cc3)[nH]c2cc1C1=NCCCN1`, the MIC (Candida albicans) was 0.5 µg/mL, the MIC (Pichia kudriavzevii) was 1 µg/mL and the MIC (Nakaseomyces glabratus) was 0.16 µg/mL. It also gave an MIC (Candida parapsilosis) of 0.25 µg/mL, an MIC (Cryptococcus neoformans) of 0.25 µg/mL and a CC50 (HeLa) of 4.7 µg/mL. The Stability [1] was “Stable”.
`CC(=O)O.c1cc2cc(-c3ccc4cc(C5=NCCCN5)oc4c3)[nH]c2cc1C1=NCCCN1` gave an MIC (Candida albicans) of 0.31 µg/mL, an MIC (Pichia kudriavzevii) of 4 µg/mL and an MIC (Nakaseomyces glabratus) of 0.13 µg/mL. It also gave an MIC (Candida parapsilosis) of 0.5 µg/mL, an MIC (Cryptococcus neoformans) of 0.5 µg/mL and a CC50 (HeLa) of 17.1 µg/mL. For the same molecule, the Stability [1] was “Stable”.
With `CC(=O)O.c1cc2cc(-c3cnc(-c4cc5ccc(C6=NCCCN6)cc5o4)cn3)oc2cc1C1=NCCCN1` the MIC (Candida albicans) was 20.2 µg/mL, the MIC (Pichia kudriavzevii) was 20.2 µg/mL and the MIC (Nakaseomyces glabratus) was 16 µg/mL. The MIC (Candida parapsilosis) was 2 µg/mL, the MIC (Cryptococcus neoformans) was 3.13 µg/mL and the CC50 (HeLa) was over 80 µg/mL. The Stability [1] was “Stable”.
With `CC(=O)O.c1cc2cc(-c3ccc4oc(C5=NCCCN5)cc4c3)[nH]c2cc1C1=NCCCN1` the MIC (Candida albicans) was 0.4 µg/mL, the MIC (Pichia kudriavzevii) was 4 µg/mL and the MIC (Nakaseomyces glabratus) was 1 µg/mL. It also gave an MIC (Candida parapsilosis) of 0.5 µg/mL, an MIC (Cryptococcus neoformans) of 1 µg/mL and a CC50 (HeLa) of 50.5 µg/mL. The Stability [1] was “Stable”.
With `CC(=O)O.c1cc2cc(-c3ccc(-c4cc5ccc(C6=NCCCN6)cc5o4)cn3)[nH]c2cc1C1=NCCCN1` the MIC (Candida albicans) was 0.5 µg/mL, the MIC (Pichia kudriavzevii) was 0.5 µg/mL and the MIC (Nakaseomyces glabratus) was 0.06 µg/mL. For the same molecule, the MIC (Candida parapsilosis) was 0.13 µg/mL, the MIC (Cryptococcus neoformans) was 0.25 µg/mL and the CC50 (HeLa) was 15.6 µg/mL. For the same molecule, the Stability [1] was “Stable”.
Molecule `O=C(O)C(F)(F)F.c1cc2cc(-c3ccc(-c4cn5ccc(C6=NCCCN6)cc5n4)cc3)[nH]c2cc1C1=NCCCN1` has an MIC (Candida albicans) of 4 µg/mL, an MIC (Pichia kudriavzevii) of 6.35 µg/mL and an MIC (Nakaseomyces glabratus) of 4 µg/mL. For the same molecule, the MIC (Candida parapsilosis) was 0.5 µg/mL, the MIC (Cryptococcus neoformans) was 1 µg/mL and the CC50 (HeLa) was 20.9 µg/mL. For the same molecule, the Stability [1] was “Stable”.
Molecule `N=C(NCCO)c1ccc2cc(-c3ccc(-c4cc5ccc(C(=N)NCCO)cc5[nH]4)cc3)[nH]c2c1.O=C(O)C(F)(F)F` has an MIC (Candida albicans) of 0.25 µg/mL, an MIC (Pichia kudriavzevii) of 1.59 µg/mL and an MIC (Nakaseomyces glabratus) of 0.13 µg/mL. It also gave an MIC (Candida parapsilosis) of 0.25 µg/mL, an MIC (Cryptococcus neoformans) of 1.97 µg/mL and a CC50 (HeLa) of 14 µg/mL. The Stability [1] was “Stable”.
With `O=C(O)C(F)(F)F.c1cc2cc(CCc3cc4ccc(C5=NCCCN5)cc4[nH]3)[nH]c2cc1C1=NCCCN1` the MIC (Candida albicans) was 3.17 µg/mL, the MIC (Pichia kudriavzevii) was 8 µg/mL and the MIC (Nakaseomyces glabratus) was 1 µg/mL. It also gave an MIC (Candida parapsilosis) of 2 µg/mL, an MIC (Cryptococcus neoformans) of 1 µg/mL and a CC50 (HeLa) of 24.6 µg/mL. The Stability [1] was “Stable”.
Molecule `CC(=O)O.c1cn2cc(-c3ccc(-c4ccc5cc(C6=NCCCN6)oc5c4)cc3)nc2cc1C1=NCCCN1` has an MIC (Candida albicans) of 8 µg/mL, an MIC (Pichia kudriavzevii) of 8 µg/mL and an MIC (Nakaseomyces glabratus) of 1.59 µg/mL. For the same molecule, the MIC (Candida parapsilosis) was 2.52 µg/mL, the MIC (Cryptococcus neoformans) was 3.94 µg/mL and the CC50 (HeLa) was 32.5 µg/mL. For the same molecule, the Stability [1] was “Stable”.
Work on `CC(=O)N1CCN(c2ccc(OCC3COC(Cn4ccnc4)(c4ccc(Cl)cc4Cl)O3)cc2)CC1` (configuration not stated) [KETOCONAZOLE] yielded an MIC (Candida albicans) of 20.2 µg/mL (≈ 38 µM), an MIC (Pichia kudriavzevii) of 4 µg/mL (≈ 7.53 µM) and an MIC (Nakaseomyces glabratus) of at least 32 µg/mL. The MIC (Candida parapsilosis) was 0.06 µg/mL (≈ 0.113 µM) and the MIC (Cryptococcus neoformans) was 32 µg/mL (≈ 60.2 µM).
For `OC(Cn1cncn1)(Cn1cncn1)c1ccc(F)cc1F` [FLUCONAZOLE], the MIC (Candida albicans) was at least 32 µg/mL, the MIC (Pichia kudriavzevii) was at least 32 µg/mL and the MIC (Nakaseomyces glabratus) was at least 32 µg/mL. The MIC (Candida parapsilosis) was 1 µg/mL (≈ 3.27 µM) and the MIC (Cryptococcus neoformans) was 32 µg/mL (≈ 104 µM).
For `Nc1nc(=O)[nH]cc1F` [FLUCYTOSINE], the MIC (Candida albicans) was 1.25 µg/mL (≈ 9.68 µM), the MIC (Pichia kudriavzevii) was at least 20 µg/mL and the MIC (Nakaseomyces glabratus) was 0.31 µg/mL (≈ 2.4 µM). The MIC (Candida parapsilosis) was 1.25 µg/mL (≈ 9.68 µM) and the MIC (Cryptococcus neoformans) was at least 20 µg/mL.
